Reference: BindingDB's records for doi:10.1016/j.bmc.2019.02.023 (Wesleyan University, 2019)

Biological target: Beta-lactamase (Enterobacter cloacae, UniProt P05364)
Experiment: Irreversible inhibition of Enterobacter cloacae P99 beta-lactamase using cephalothin as substrate by spectrophotometric analysis
Details: read-out: kon (M-1-s-1)
Summary of the method: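 P99 class C β-lactamase (stock concentration by A280, ε 7.1 x 10⁴ M⁻¹cm⁻¹) incubated with inhibitor in 20 mM MOPS pH 7.5, 0.1% BSA, 25 °C. Aliquots diluted 1:50 into 300 μM cephalothin; initial rates followed at 270 nm over time. Titration: 150 nM enzyme with 0–2.0 μM inhibitor to end-point. Time-course and titration data fitted jointly to Scheme 2, k2 fixed at 100 s⁻¹, giving k1, k2/k3 and k_i.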

Beta-lactamase, sequence (P05364 whole entry): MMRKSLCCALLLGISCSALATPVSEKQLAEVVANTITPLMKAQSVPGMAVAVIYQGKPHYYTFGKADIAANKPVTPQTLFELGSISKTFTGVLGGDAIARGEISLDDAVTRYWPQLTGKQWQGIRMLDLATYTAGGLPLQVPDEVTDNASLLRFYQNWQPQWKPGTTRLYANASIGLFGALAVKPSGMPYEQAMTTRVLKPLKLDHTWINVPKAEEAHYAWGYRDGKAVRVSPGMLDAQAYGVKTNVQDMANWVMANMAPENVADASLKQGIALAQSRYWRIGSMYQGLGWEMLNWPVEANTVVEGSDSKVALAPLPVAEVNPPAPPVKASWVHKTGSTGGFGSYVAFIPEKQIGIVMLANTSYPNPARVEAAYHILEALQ

O=C(NOC(=O)Oc1ccccc1)OCc1ccccc1
kon: 2000 M⁻¹ s⁻¹

O=C(NOC(=O)Oc1ccccc1)OCCc1ccccc1
kon: 1400 M⁻¹ s⁻¹

N[C@H](CCCOC(=O)NOC(=O)Oc1ccccc1)C(=O)O
kon: 16000 M⁻¹ s⁻¹

CCCCOC(=O)NOC(=O)Oc1ccccc1
kon: 1100 M⁻¹ s⁻¹

O=C(O)CCCCOC(=O)NOC(=O)Oc1ccccc1
kon: 8500 M⁻¹ s⁻¹
